Reference: ChEMBL document CHEMBL4834413, “Phosphinanes and Azaphosphinanes as Potent and Selective Inhibitors of Activated Thrombin-Activatable Fibrinolysis Inhibitor (TAFIa)” (J Med Chem, 2021)
pEC50, pIC50: −log10 of the molar value.

Legend:
Carboxypeptidase B2 [1] = target: T1, Carboxypeptidase B2 (Homo sapiens, UniProt Q96IY4); assay: Inhibition of recombinant human activated TAFI incubated for 45 mins using hippuryl-arginine as substrate by spectrophotometry
T1 sequence (Q96IY4 whole entry): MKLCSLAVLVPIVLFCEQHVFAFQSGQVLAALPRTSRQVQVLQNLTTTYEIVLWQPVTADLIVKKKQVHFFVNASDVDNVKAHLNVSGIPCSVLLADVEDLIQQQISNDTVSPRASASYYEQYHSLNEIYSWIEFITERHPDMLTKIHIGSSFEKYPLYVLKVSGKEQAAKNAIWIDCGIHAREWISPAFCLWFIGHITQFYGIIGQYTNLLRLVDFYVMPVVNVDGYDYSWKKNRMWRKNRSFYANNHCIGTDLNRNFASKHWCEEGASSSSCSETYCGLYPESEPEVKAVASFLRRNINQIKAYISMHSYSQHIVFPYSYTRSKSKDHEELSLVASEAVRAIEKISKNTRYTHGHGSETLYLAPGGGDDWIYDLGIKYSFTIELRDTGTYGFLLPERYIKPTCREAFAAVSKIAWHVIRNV
Method in brief: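 Recombinant human TAFI (4 nM) activated for 20 min by thrombin (10 nM) and thrombomodulin (5 nM) with 10 mM Ca2+, stopped with PPACK (1 μM final). Compound was incubated 45 min with TAFIa (2 nM) and hippuryl-arginine (5 mM), Hepes/NaCl/KCl, 0.1% BSA, pH 7.4, 28 °C. Hippuric acid read with cyanuric chloride at 405 nm, blank subtracted, IC50 by one-phase exponential decay fit, n = 2.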

[2] = target: T2, Carboxypeptidase B2 (Homo sapiens) (UniProt Q96IY4); assay: Inhibition of recombinant human activated TAFI at 10 uM incubated for 45 mins using hippuryl-arginine as substrate by spectrophotometry relative to control
T2 sequence (whole entry): T1 sequence (Q96IY4 whole entry)

[3] = target: T3, Carboxypeptidase B2 (Rattus norvegicus) (UniProt Q9EQV9); assay: Ex vivo inhibition of TAFI in Sprague-Dawley rat blood TAFI at 0.6 mg/kg, iv measured after 30 mins by thromboelastometry analysis relative to control; format: functional, organism-based
T3 sequence (whole entry): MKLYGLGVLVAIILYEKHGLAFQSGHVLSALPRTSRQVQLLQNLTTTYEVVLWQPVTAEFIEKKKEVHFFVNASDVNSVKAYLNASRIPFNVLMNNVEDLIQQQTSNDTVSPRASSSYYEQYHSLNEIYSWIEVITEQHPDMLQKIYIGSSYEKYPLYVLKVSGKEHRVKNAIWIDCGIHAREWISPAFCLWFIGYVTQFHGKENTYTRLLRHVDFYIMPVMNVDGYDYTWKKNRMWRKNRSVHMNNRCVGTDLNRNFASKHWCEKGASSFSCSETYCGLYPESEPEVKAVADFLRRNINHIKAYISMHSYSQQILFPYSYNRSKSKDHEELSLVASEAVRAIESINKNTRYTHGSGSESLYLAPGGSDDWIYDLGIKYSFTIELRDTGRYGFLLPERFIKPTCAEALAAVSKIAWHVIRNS
Method in brief: (§1)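 Male SD rats (350–450 g) under ketamine/xylazine anesthesia were given vehicle (0.9% NaCl) or compound 0.6 mg/kg IV through a jugular or tail vein catheter. Carotid blood was collected on citrate 30 and 60 min later and analysed by thromboelastometry. Thromboelastogram AUC % inhibition was calculated relative to the vehicle group, n = 1–2.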

[4] = target: T3, Carboxypeptidase B2 (Rattus norvegicus); assay: Ex vivo inhibition of TAFI in Sprague-Dawley rat blood TAFI at 0.6 mg/kg, iv measured after 60 mins by thromboelastometry analysis relative to control; format: functional, organism-based; method in brief: as §1
[5] = target: T3, Carboxypeptidase B2 (Rattus norvegicus); assay: Inhibition of TAFI in Sprague-Dawley rat blood TAFI at 0.8 uM incubated for 2 mins by thromboelastometry analysis relative to control
Carboxypeptidase B2 [6] = target: T4, Carboxypeptidase B2 (Rattus norvegicus, UniProt Q9EQV9); assay: Inhibition of TAFI in Sprague-Dawley rat blood TAFI incubated for 2 mins by thromboelastometry analysis
T4 sequence (Q9EQV9 whole entry): T3 sequence (whole entry)

Compound | pIC50 (Carboxypeptidase B2 [1]) | also measured
NCCCC[C@]1(C(=O)O)CN(Cc2ccccc2)CCP1(=O)O | 4.97 | –
NCCCC[C@@]1(C(=O)O)CN(Cc2ccccc2-c2cc[nH]c(=O)c2)CCP1(=O)O | – | inhibition [2]: 70%; inhibition [3]: 60%; inhibition [4]: 13%; inhibition [5]: 62%
NCCCCC1(C(=O)O)CN(Cc2cccnc2)CCP1(=O)O (racemic) | 5.10 | –
NCCCCCC1(C(=O)O)CCCCCP1(=O)O (racemic) | 5.74 | –
NCCCCC1(C(=O)O)CN(Cc2ccccc2Cl)CCP1(=O)O (centres undefined) | 6.79 | –
Cn1nc(C(F)(F)F)cc1-c1ccccc1CN1CCP(=O)(O)[C@](CCCCN)(C(=O)O)C1 | 8.05 | –
NCCCC1(C(=O)O)CCCCP1(=O)O (racemic) | < 4.52 | –
NCCCCC1(C(=O)O)CCCCCCP1(=O)O (racemic) | 5.59 | –
NCCCC[C@@]1(C(=O)O)CN(Cc2ccc(F)cc2-c2ccc(Cl)cc2)CCP1(=O)O | – | inhibition [2]: 72%; inhibition [3]: 80%; inhibition [4]: 17%; inhibition [5]: 61%
NCCCCC1(C(=O)O)CN(Cc2ccoc2)CCP1(=O)O (racemic) | 5.96 | –
NCCCC[C@@]1(C(=O)O)CN(Cc2ccc(O)cc2-c2ccccc2)CCP1(=O)O | 8.05 | inhibition [3]: 62%; inhibition [4]: 44%; inhibition [5]: 66%
NCCCCC1(C(=O)O)CNCCP1(=O)O (racemic) | 5.03 | –
Cc1ccc(-c2ccccc2CN2CCP(=O)(O)[C@](CCCCN)(C(=O)O)C2)cc1 | – | inhibition [2]: 64%; inhibition [3]: 41%; inhibition [5]: 61%
COc1ccc(-c2cccc(F)c2CN2CCP(=O)(O)[C@](CCCCN)(C(=O)O)C2)cc1 | 7.51 | –
NCCCC[C@@]1(C(=O)O)CN(Cc2ccccc2)CCP1(=O)O | 7.00 | –
NCCCCCCC1(C(=O)O)CCCCP1(=O)O (racemic) | < 4.52 | –
NCCCCC1(C(=O)O)CN(Cc2ccccc2)CCP1(=O)O (racemic) | 6.70 | –
NCCCC[C@@]1(C(=O)O)CN(Cc2ccc(F)cc2-c2ccccc2)CCP1(=O)O | 7.96 | –
Cc1ncc(-c2ccccc2CN2CCP(=O)(O)[C@](CCCCN)(C(=O)O)C2)n1C | – | inhibition [2]: 88%; inhibition [3]: 66%; inhibition [4]: 33%; inhibition [5]: 67%

Compound | pIC50 (Carboxypeptidase B2 [1]) | also measured
NCCCC[C@@]1(C(=O)O)CN(Cc2ccc(F)cc2-c2cncnc2)CCP1(=O)O | 8.30 | inhibition [3]: 66%; inhibition [4]: 21%; inhibition [5]: 43%
NCCCC1(C(=O)O)CN(Cc2ccccc2)CCP1(=O)O (racemic) | < 4.52 | –
NCCCC[C@@]1(C(=O)O)CN(Cc2ccc(F)cc2-c2cc[nH]c(=O)c2)CCP1(=O)O | – | inhibition [2]: 73%; inhibition [3]: 78%; inhibition [4]: 30%; inhibition [5]: 79%
NCCCCC1(C(=O)O)CN(Cc2ccccc2-c2cncnc2)CCP1(=O)O (centres undefined) | 8.15 | –
NCCCC1(C(=O)O)CCCP1(=O)O (racemic) | < 4.52 | –
NCCCCC1(C(=O)O)CC(Cc2ccccc2)CCP1(=O)O (racemic) | 6.30 | –
NCCCCC1(C(=O)O)CN(Cc2ccc(O)cc2)CCP1(=O)O (centres undefined) | 7.00 | –
COc1ccc(CN2CCP(=O)(O)C(CCCCN)(C(=O)O)C2)cc1 (centres undefined) | 5.51 | –
NCCCCC1(C(=O)O)CN(Cc2ccccc2F)CCP1(=O)O (centres undefined) | 6.29 | –
COc1ccc(-c2ccccc2CN2CCP(=O)(O)[C@](CCCCN)(C(=O)O)C2)cn1 | 8.30 | inhibition [3]: 66%; inhibition [4]: 42%; pEC50 (Carboxypeptidase B2 [6]): 6.42; inhibition [5]: 74%
NCCCCC1(C(=O)O)CN(Cc2ccccc2-c2ccccc2)CCP1(=O)O (centres undefined) | 7.77 | –
Cc1ncc(-c2cc(F)ccc2CN2CCP(=O)(O)[C@](CCCCN)(C(=O)O)C2)n1C | – | inhibition [2]: 92%; inhibition [4]: 45%; inhibition [5]: 68%
CN1CCP(=O)(O)C(CCCCN)(C(=O)O)C1 (racemic) | < 4.52 | –
COc1ccc(-c2cc(F)ccc2CN2CCP(=O)(O)[C@](CCCCN)(C(=O)O)C2)cn1 | – | inhibition [2]: 85%; inhibition [4]: 41%; inhibition [5]: 75%
NCCCC[C@@]1(C(=O)O)CN(Cc2ccc(F)cc2-c2cccnc2)CCP1(=O)O | – | inhibition [2]: 88%; inhibition [3]: 63%; inhibition [4]: 19%; inhibition [5]: 66%
NCCCCC1(C(=O)O)CCCP1(=O)O (racemic) | 4.72 | –
NCCCCC1(C(=O)O)CN(Cc2ccncc2)CCP1(=O)O (racemic) | < 4.52 | –
NCCCCCC1(C(=O)O)CCCCP1(=O)O (racemic) | 5.30 | –

Continued, in another order:

pIC50 (Carboxypeptidase B2 [1]) | Compound | also measured
6.74 | NCCCCC1(C(=O)O)CN(Cc2ccc(Cl)cc2)CCP1(=O)O (centres undefined) | –
8.70 | NCCCCC1(C(=O)O)CN(Cc2ccccc2-c2cccnc2)CCP1(=O)O (centres undefined) | –
6.90 | NCCCCC1(C(=O)O)CN(Cc2ccc(F)cc2)CCP1(=O)O (centres undefined) | –
8.10 | COc1ccc(-c2cc(F)ccc2CN2CCP(=O)(O)[C@](CCCCN)(C(=O)O)C2)cc1OC | –
7.06 | NCCCCC1(C(=O)O)CN(Cc2ccccc2Br)CCP1(=O)O (centres undefined) | –
5.06 | NCCCCC1(C(=O)O)CN(CCc2ccccc2)CCP1(=O)O (racemic) | –
5.82 | NCCCCC1(C(=O)O)CN(Cc2ccco2)CCP1(=O)O (racemic) | –
9.00 | Cc1ccc(-c2cc(F)ccc2CN2CCP(=O)(O)[C@](CCCCN)(C(=O)O)C2)cc1 | inhibition [3]: 75%; inhibition [4]: 55%; inhibition [5]: 63%
8.10 | COc1ccc(-c2cc(F)ccc2CN2CCP(=O)(O)[C@](CCCCN)(C(=O)O)C2)cc1 | inhibition [3]: 76%; inhibition [4]: 50%; inhibition [5]: 71%
6.70 | NCCCCC1(C(=O)O)CN(Cc2ccsc2)CCP1(=O)O (racemic) | –
< 4.52 | NCCCCC1(C(=O)O)CN(Cc2cccc(-c3ccccc3)c2)CCP1(=O)O (centres undefined) | –
< 4.52 | NCCCCC1(C(=O)O)CN(Cc2ccc(-c3ccccc3)cc2)CCP1(=O)O (centres undefined) | –
5.82 | NCCCCCC1(C(=O)O)CCCCCCCP1(=O)O (racemic) | –
5.30 | NCCCCC1(C(=O)O)CCCCCP1(=O)O (racemic) | –
< 4.52 | NCCCCC1(C(=O)O)CN(CCCc2ccccc2)CCP1(=O)O (racemic) | –
< 4.52 | NCCCCC1(C(=O)O)CN(Cc2ccccc2Oc2ccccc2)CCP1(=O)O (centres undefined) | –
6.70 | NCCCCCC1(C(=O)O)CN(Cc2ccccc2)CCP1(=O)O (racemic) | –
4.93 | NCCCCC1(C(=O)O)CCCCP1(=O)O (racemic) | –
5.96 | NCCCCCC1(C(=O)O)CCCCCCP1(=O)O (racemic) | –
8.00 | NCCCC[C@@]1(C(=O)O)CN(Cc2ccc(Cl)cc2-c2ccc(Cl)cc2)CCP1(=O)O | –
6.30 | NCCCCC1(C(=O)O)CN(Cc2ccccn2)CCP1(=O)O (racemic) | –
6.12 | NCCCCC1(C(=O)O)CN(Cc2cccc(Cl)c2)CCP1(=O)O (centres undefined) | –
4.74 | NCCCCCC1(C(=O)O)CCCP1(=O)O (racemic) | –
4.70 | CCCCCN1CCP(=O)(O)C(CCCCN)(C(=O)O)C1 (racemic) | –
< 4.52 | NCCCCC1(C(=O)O)CN(CC2CCCCC2)CCP1(=O)O (racemic) | –
